Laboratory results published in ChEMBL document CHEMBL3603782, “Antimalarial benzoheterocyclic 4-aminoquinolines: Structure-activity relationship, in vivo evaluation, mechanistic and bioactivation studies” (Bioorg Med Chem, 2015).
Activity calls are given as the source filed them. No cut-off for these calls is given here.

What was measured:
[1] = system: Plasmodium berghei; assay: Antimalarial activity against GFP-transfected Plasmodium berghei ANKA infected in mouse assessed as reduction in parasitemia at 10 mg/kg, po qd administered for 4 days measured on day 4 post last dose by flow cytometric analysis relative to control; type: functional; parameters: scale not given: the % may be the effect or the level left
[2] = system: Plasmodium berghei; assay: Antimalarial activity against GFP-transfected Plasmodium berghei ANKA infected in mouse assessed as mean survival days at 10 mg/kg, po qd administered for 4 days; type: functional
Method in brief: (§1)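 Mice (n = 3) infected with GFP-transfected P. berghei ANKA. Compound given orally, dissolved in a vehicle containing ethanol and diluted 10× with water. Multi-dose arms were dosed once daily on four consecutive days (4, 24, 48, 72 h post-infection). Parasitaemia was measured by flow cytometry, detection limit 0.1%. Activity is % reduction relative to controls. Survival was followed for 30 days.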

[3] = system: Plasmodium berghei; assay: Antimalarial activity against GFP-transfected Plasmodium berghei ANKA infected in mouse assessed as mean survival days at 30 mg/kg, po qd administered for 4 days; type: functional; method in brief: as §1
[4] = system: Plasmodium falciparum; assay: Resistance index, ratio of IC50 for multidrug-resistant Plasmodium falciparum K1 to IC50 for Plasmodium falciparum W2; type: functional
[5] = system: Plasmodium falciparum; assay: Antiplasmodial activity against Plasmodium falciparum W2 infected in human erythrocytes after 48 hrs by [3H]-hypoxanthine incorporation assay; type: functional, organism-based
[6] = system: Plasmodium falciparum; assay: Antiplasmodial activity against multidrug-resistant Plasmodium falciparum K1 infected in human erythrocytes after 48 hrs by [3H]-hypoxanthine incorporation assay; type: functional, organism-based
Method in brief: (§2)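 Modified [3H]-hypoxanthine incorporation assay against P. falciparum NF54 (sensitive) and K1 (multidrug-resistant). Values are means of ≥2 or ≥3 independent experiments. The resistance index is the K1 IC50 divided by the NF54 IC50.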

[7] = Stability of the compound by methoxylamine trapping method; type: physicochemical
[8] = Stability of the compound by potassium cyanide trapping method; type: physicochemical
[9] = Drug metabolism assessed as ratio of sum of compound adduct peak area to clozapine adduct peak area by GSH trapping method; type: physicochemical
[10] = system: Plasmodium falciparum; assay: Antiplasmodial activity against chloroquine-sensitive Plasmodium falciparum NF54 infected in human erythrocytes after 48 hrs by [3H]-hypoxanthine incorporation assay; type: functional, organism-based; method in brief: as §2
[11] = system: Plasmodium falciparum; assay: Resistance index, ratio of IC50 for multidrug-resistant Plasmodium falciparum K1 to IC50 for chloroquine-sensitive Plasmodium falciparum NF54; type: functional; method in brief: as §2
[12] = Inhibition of beta haematin formation after 5 to 6 hrs by pyridine-ferrichrome method; type: physicochemical
Method in brief: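 Modified β-haematin inhibition assay. Compounds from DMSO stocks, 0–1000 µM final, in duplicate. NP-40 added (30.55 µM). Haematin suspension added to give 0.5 M acetate pH 4.8 and 100 µM haematin, then incubated 5–6 h at 37 °C. Free haeme detected with pyridine/H2O/acetone/0.2 M HEPES pH 7.4 reagent (final pyridine ~5% v/v) plus acetone, and absorbance read.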

[13] = Lipophilicity, log P of the compound; type: physicochemical; settings: octanol/water
[14] = Metabolic stability in human liver microsomes assessed as compound remaining at […] after 30 mins by HPLC-MS/MS analysis in presence of NADPH; type: ADME; settings: read-out: Stability
[15] = Metabolic stability in BALB/c mouse liver microsomes assessed as compound remaining at […] after 30 mins by HPLC-MS/MS analysis in presence of NADPH; type: ADME; settings: read-out: Stability
[16] = Selectivity index, ratio of IC50 for CHO cells to IC50 for chloroquine-sensitive Plasmodium falciparum NF54; type: toxicity, cell-based; settings: hamster, read-out: Ratio IC50
[17] = system: CHO; assay: Cytotoxicity against CHO cells by MTT assay; type: cell-based; settings: Cricetulus griseus
Method in brief: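 CHO cells, MTT assay. Stocks 20 mg/mL in DMSO, diluted in complete medium; undissolved samples tested as suspensions. Emetine served as reference (10-fold dilutions, 6 concentrations, lowest 0.001 µg/mL). IC50 derived from full dose–response curves by non-linear fitting.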

[18] = system: Plasmodium berghei; assay: Antimalarial activity against GFP-transfected Plasmodium berghei ANKA infected in mouse assessed as reduction in parasitemia at 50 mg/kg, po qd administered for 4 days measured on day 4 post last dose by flow cytometric analysis relative to control; type: functional; parameters: scale not given: the % may be the effect or the level left
[19] = system: Plasmodium berghei; assay: Antimalarial activity against GFP-transfected Plasmodium berghei ANKA infected in mouse assessed as mean survival days at 50 mg/kg, po qd administered for 4 days; type: functional; method in brief: as §1
[20] = system: Plasmodium berghei; assay: Antimalarial activity against GFP-transfected Plasmodium berghei ANKA infected in mouse assessed as cure rate at 50 mg/kg, po qd administered for 4 days measured over 30 days; type: functional, organism-based
[21] = system: Plasmodium berghei; assay: Antimalarial activity against GFP-transfected Plasmodium berghei ANKA infected in mouse assessed as reduction in parasitemia at 50 mg/kg, po by flow cytometric analysis relative to control; type: functional; parameters: scale not given: the % may be the effect or the level left
[22] = system: Plasmodium berghei; assay: Antimalarial activity against GFP-transfected Plasmodium berghei ANKA infected in mouse assessed as mean survival days at 50 mg/kg, po; type: functional; method in brief: as §1
[23] = system: Mus musculus; assay: Toxicity in mouse infected with GFP-transfected Plasmodium berghei ANKA at 50 mg/kg, po qd administered for 4 days measured over 30 days; type: organism-based; settings: in vivo, 720 h
[24] = system: Plasmodium berghei; assay: Antimalarial activity against GFP-transfected Plasmodium berghei ANKA infected in mouse assessed as cure rate at 10 mg/kg, po qd administered for 4 days measured over 30 days; type: functional, organism-based
[25] = system: Mus musculus; assay: AUC in C57Bl/6 mouse at 20 mg/kg, po; type: ADME, organism-based; settings: in vivo
Method in brief: (§3)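 C57Bl/6 mice, n = 3 per route. IV group dosed 5 mg/kg in DMSO, PEG, EtOH, PPG (2:6:1:7, v/v); tail-tip blood (20 µL) at 0.08, 0.5, 1, 3, 7 and 24 h. Oral group received a single 20 mg/kg gavage as a suspension in 0.5% HPMC in water; blood at 0.5, 1, 3, 5 and 24 h. Whole-blood LC–MS/MS (10–5000 ng/mL) after methanol protein precipitation; non-compartmental analysis.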

[26] = system: Mus musculus; assay: AUC in C57Bl/6 mouse at 5 mg/kg, iv; type: ADME, organism-based; settings: in vivo; method in brief: as §3
[27] = Oral bioavailability in C57Bl/6 mouse at 20 mg/kg; type: ADME, organism-based; settings: in vivo; method in brief: as §3
[28] = Tmax in C57Bl/6 mouse at 20 mg/kg, po; type: ADME, organism-based; settings: in vivo; method in brief: as §3
[29] = Elimination half life in C57Bl/6 mouse at 5 mg/kg, iv; type: ADME, organism-based; settings: in vivo, read-out: beta t1/2 (converted); method in brief: as §3
[30] = Elimination half life in C57Bl/6 mouse at 20 mg/kg, po; type: ADME, organism-based; settings: in vivo, read-out: beta t1/2 (converted); method in brief: as §3
[31] = Total clearance in C57Bl/6 mouse at 5 mg/kg, iv; type: ADME, organism-based; settings: in vivo; method in brief: as §3
[32] = Volume of distribution in C57Bl/6 mouse at 5 mg/kg, iv; type: ADME, organism-based; settings: in vivo; method in brief: as §3
[33] = Cmax in C57Bl/6 mouse at 5 mg/kg, iv; type: ADME, organism-based; parameters: dose 5 mg/kg, route intravenous; settings: in vivo; method in brief: as §3
[34] = Cmax in C57Bl/6 mouse at 20 mg/kg, po; type: ADME, organism-based; parameters: dose 20 mg/kg, route oral; settings: in vivo; method in brief: as §3

SMILES	Activity [1]	MSD [2]	Ratio IC50 [4]	IC50 [6]	IC50 [10]	Ratio IC50 [11]	IC50 [12]	logP [13]	remaining at 0.5 h [14]	remaining at 0.5 h [15]	selectivity ratio [16]	IC50 [17]	Activity [18]	MSD [19]	other results
CCN(CC)CCCC(C)Nc1ccnc2cc(Cl)ccc12 (configuration not stated) [CHLOROQUINE]	99.9%	16 days	–	–	–	–	–	–	–	–	–	–	–	–	MSD [3]: 24 days
Clc1ccc2c(Nc3ccc4[nH]c(NCCN5CCOCC5)nc4c3)ccnc2c1	–	–	3.93	742 nM	–	–	–	–	–	–	–	–	–	–	IC50 [5]: 189 nM
CC(C)(C)Nc1nc2cc(Nc3ccnc4cc(Cl)ccc34)ccc2s1	–	–	0.79	–	–	–	–	–	–	–	–	–	–	–	Stability [7]: Unstable; Stability [8]: Unstable; Ratio [9]: 0.74
CCNc1nc2cc(Nc3ccnc4cc(Cl)ccc34)ccc2o1	–	–	1.88	–	466 nM	2.15	80200 nM	3.75	81%	1%	–	–	–	–	Stability [7]: Unstable; Stability [8]: Unstable
CCN(CC)Cc1cc(Nc2ccnc3cc(Cl)ccc23)ccc1O [AMODIAQUINE]	100%	>30 days	1.6	8 nM	4 nM	2.5	43500 nM	–	–	–	36800	147000 nM	99.9%	>30 days	IC50 [5]: 5 nM
Clc1ccc2c(Nc3ccc4oc(NCCN5CCCC5)nc4c3)ccnc2c1	99.8%	>30 days	2.75	–	15 nM	3.73	91500 nM	–	62%	81%	327	4900 nM	99.8%	>30 days	Activity [20]: Active; Activity [21]: 99.5%; MSD [22]: 23.3 days; Activity [23]: Non-toxic; Activity [24]: Active
CN(C)CCNc1nc2cc(Nc3ccnc4cc(Cl)ccc34)ccc2o1	99.9%	24 days	–	42 nM	12 nM	3.5	363000 nM	3.38	> 99%	> 99%	633	7590 nM	99.8%	29.3 days	Activity [21]: 99.5%; MSD [22]: 13.7 days
CCNc1nc2cc(Nc3ccnc4cc(Cl)ccc34)ccc2[nH]1	–	–	0.5	–	–	–	–	–	–	–	–	–	–	–	Stability [7]: Unstable; Stability [8]: Unstable
Clc1ccc2c(Nc3ccc4sc(NCCN5CCOCC5)nc4c3)ccnc2c1	–	–	0.63	–	–	–	–	–	–	–	–	–	–	–	Ratio [9]: 1.13
Clc1ccc2c(Nc3ccc4oc(NCCCN5CCCCC5)nc4c3)ccnc2c1	99.8%	15.7 days	–	39 nM	10 nM	3.9	105000 nM	4.16	70%	49%	1060	10600 nM	99.8%	>30 days	Activity [20]: Active; AUC [25]: 1020 (umol/L).min; AUC [26]: 454 (umol/L).min; bioavailability [27]: 56%; Activity [21]: 99.5%; MSD [22]: 14 days; Tmax [28]: 2.9 h; half-life [29]: 10 h; half-life [30]: 10.9 h; clearance [31]: 28.3 mL/min/kg; Vd [32]: 24.5 L/kg; Cmax [33]: 2740 nM; Cmax [34]: 1010 nM
Clc1ccc2c(Nc3ccc4sc(NCCN5CCCCC5)nc4c3)ccnc2c1	–	–	0.54	–	–	–	–	–	–	–	–	–	–	–	Ratio [9]: 0.88
Clc1ccc2c(Nc3ccc4oc(NCCN5CCCCC5)nc4c3)ccnc2c1	–	–	–	24 nM	10 nM	2.4	89000 nM	4.11	71%	41%	758	7580 nM	99.9%	27 days	–
